According to ChEMBL document CHEMBL3997837, “Potent covalent inhibitors of bacterial urease identified by activity-reactivity profiling” (Bioorg Med Chem Lett, 2017):
Activity calls are given as the source filed them. The rule behind the calls is not given here.

Columns and labels:
Papain (Carica papaya) [1] = target: T1, Papain (Carica papaya) (UniProt P00784); experiment: Inhibition of Carica papaya papain at 0.1 to 1 mM using BzArgOEt as substrate measured for 30 mins
T1 sequence (whole entry): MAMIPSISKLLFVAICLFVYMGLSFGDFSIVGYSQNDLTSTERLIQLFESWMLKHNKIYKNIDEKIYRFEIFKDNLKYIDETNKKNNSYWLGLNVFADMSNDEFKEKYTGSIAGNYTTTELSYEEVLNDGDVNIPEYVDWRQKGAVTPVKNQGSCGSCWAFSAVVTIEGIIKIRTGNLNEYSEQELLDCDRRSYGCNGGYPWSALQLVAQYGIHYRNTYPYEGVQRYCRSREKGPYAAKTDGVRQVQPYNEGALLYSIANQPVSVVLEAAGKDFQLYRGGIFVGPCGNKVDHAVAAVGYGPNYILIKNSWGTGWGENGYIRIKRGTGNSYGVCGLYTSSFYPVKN

[2] = Inhibition of Proteus mirabilis 543 urease at pH 5.5 assessed as reduction in ammonia production using urea as substrate preincubated for 120 mins followed by substrate addition measured after 15 mins by NaOH-hypochlorite method; conditions: read-out: IC50
Outline: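 Intact Proteus mirabilis cells were preincubated with inhibitors in PBS for 2 h, then tested at pH 5.5, matching urine acidity, with 5 mM urea. IC50 was determined.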

Proteus mirabilis = experiment: Inhibition of Proteus mirabilis 543 urease at pH 5.5 assessed as reduction in ammonia production using urea as substrate followed by substrate addition by NaOH-hypochlorite method; conditions: TDE = time-dependent effect
[3] = Glutathione reactivity in pH 7.4 PBS measured after 6 to 36 hrs in presence of 1.375 mmol GSH by DTNB reagent based spectrophotometric method
Outline: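 Glutathione served as a model reactive-thiol compound. Unreacted GSH was quantified spectrophotometrically by a modified Ellman method, and reaction progress was followed over time up to 36 h.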

[4] = Inhibition of Sporosarcina pasteurii CCM 2056 urease assessed as reduction in ammonia production using urea as substrate measured for 120 mins by phenol-hypochlorite method; conditions: read-out: Ki
[5] = Inhibition of Proteus mirabilis 543 urease at pH 5.5 assessed as reduction in ammonia production using urea as substrate measured after 15 mins by NaOH-hypochlorite method; conditions: read-out: IC50
Outline: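 Intact Proteus mirabilis cells were tested at pH 5.5, matching physiological urine, with 5 mM urea. Inhibitors were added without preincubation, and IC50 was determined.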

Sporosarcina pasteurii [6] = experiment: Reversible inhibition of Sporosarcina pasteurii CCM 2056 urease assessed as reduction in ammonia production by measuring recovery of enzyme activity at 10 times IC50 preincubated for 60 mins followed by 100-fold dilution in to PBS containing urea as substrate by Berthelot colorimetric assay relative to control; parameters: Activity: scale not given: the % may be the effect or the level left
BALB/3T3 = experiment: Cytotoxicity against mouse BALB/3T3 cells assessed as reduction in cell proliferation after 72 hrs by SRB assay; type: cell-based; conditions: balb/3t3, 72 h
Outline: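 Mouse BALB/3T3 fibroblasts were scored by SRB assay, with cytotoxicity given as LC50 values.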

[7] = Inhibition of Sporosarcina pasteurii CCM 2056 urease assessed as reduction in ammonia production by measuring steady state enzyme-inhibitor complex using urea as substrate measured for 120 mins by phenol-hypochlorite method; conditions: read-out: Ki
[8] = Inhibition of Sporosarcina pasteurii CCM 2056 urease assessed as reduction in ammonia production by measuring initial state enzyme-inhibitor complex using urea as substrate measured for 120 mins by phenol-hypochlorite method; conditions: read-out: Ki
Sporosarcina pasteurii [9] = experiment: Time-dependent Sporosarcina pasteurii CCM 2056 urease assessed as reduction in ammonia production using urea as substrate by phenol-hypochlorite method
Sporosarcina pasteurii [10] = experiment: Competitive inhibition of Sporosarcina pasteurii CCM 2056 urease assessed as reduction in ammonia production preincubated with enzyme followed by addition of varying levels of urea as substrate measured for 120 mins by Lineweaver-Burk plot analysis
[11] = Glutathione reactivity after 36 hrs in presence of 10 mM GSH by 1H NMR analysis
Papain (Carica papaya) [12] = target: T1, Papain (Carica papaya); experiment: Inhibition of Carica papaya papain at 0.1 to 0.25 mM using BzArgOEt as substrate measured for 30 mins

Question: For `O=C(O)C#CC(=O)O`, which inhibition (Papain (Carica papaya) [1]) is on record?
Answer: inactive

Question: And the IC50 [2]?
Answer: 88.6 µM

Question: And the inhibition (Proteus mirabilis)?
Answer: Tde

Question: And the K [3]?
Answer: 0.000122 M⁻¹ s⁻¹

Question: What about the log K [3] of the same compound?
Answer: -2.14

Question: What about the Ki [4] of the same compound?
Answer: 0.0425 µM

Question: And the IC50 [5]?
Answer: 326 µM

Question: And the Activity (Sporosarcina pasteurii [6])?
Answer: 10.9%

Question: What about the LC50 (BALB/3T3) of the same compound?
Answer: Non-Toxic

Question: And the Ki [7]?
Answer: 0.0553 µM

Question: And the Ki [8]?
Answer: 3.95 µM

Question: And the TDI (Sporosarcina pasteurii [9])?
Answer: Active

Question: And the mode of inhibition (Sporosarcina pasteurii [10])?
Answer: Active

Question: Which inhibition (Papain (Carica papaya) [1]) does the source give for `O=C(O)/C=C/C(=O)O` [FUMARIC ACID] here?
Answer: inactive

Question: What about the IC50 [2] of the same compound?
Answer: 65.5 µM

Question: And the inhibition (Proteus mirabilis)?
Answer: Tde

Question: And the K [3]?
Answer: 5e-05 M⁻¹ s⁻¹

Question: What about the log K [3] of the same compound?
Answer: -2.52

Question: What about the Ki [4] of the same compound?
Answer: 36.5 µM

Question: And the IC50 [5]?
Answer: 182 µM

Question: And the Activity (Sporosarcina pasteurii [6])?
Answer: 39.7%

Question: And the LC50 (BALB/3T3)?
Answer: Non-Toxic

Question: And the Ki [7]?
Answer: 37.1 µM

Question: What about the Ki [8] of the same compound?
Answer: 432 µM

Question: What about the TDI (Sporosarcina pasteurii [9]) of the same compound?
Answer: Active

Question: And the mode of inhibition (Sporosarcina pasteurii [10])?
Answer: Active

Question: For `O=C(O)/C=C/c1ccccc1` [CINNAMIC ACID], which Drug metabolism [11] is on record?
Answer: Metabolite not detected

Question: What about the IC50 [2] of the same compound?
Answer: 125 µM

Question: And the inhibition (Proteus mirabilis)?
Answer: Tde

Question: And the K [3]?
Answer: < 1.67e-06 M⁻¹ s⁻¹

Question: What about the log K [3] of the same compound?
Answer: > -4

Question: What about the Ki [4] of the same compound?
Answer: 21.5 µM

Question: And the IC50 [5]?
Answer: 492 µM

Question: And the Activity (Sporosarcina pasteurii [6])?
Answer: 40.3%

Question: And the Ki [7]?
Answer: 23 µM

Question: What about the Ki [8] of the same compound?
Answer: 595 µM

Question: What about the TDI (Sporosarcina pasteurii [9]) of the same compound?
Answer: Active

Question: What about the inhibition (Papain (Carica papaya) [12]) of the same compound?
Answer: inactive

Question: And the mode of inhibition (Sporosarcina pasteurii [10])?
Answer: Active
